Bioassay records from PubChem.
Hits are enriched below; roughly 5.1% of the tested compounds scored in any of these assays.
STAT3 activator: activators of IL-6 induced STAT3 signaling | U3A cells, IL-6 STAT3-luciferase reporter, luminescence; 100% = signal with IL-6 EC80 alone | activation (% of control), % at 5.6 µM | 190,000 compounds, 0.91% hits;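 active = activation above the screen-wide mean of compound activation plus 3 SD, cut at about 130% in these data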;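 note: 0% = background luminescence of wells with medium and substrate only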
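Test system: human U3A cells carrying STAT3-luciferase construct; control set: IL-6-only wells as 100% reference; timing: compound pre-incubation 1 h before IL-6, then 6 h stimulation at 37 °C; also added: IL-6 stimulus at 33 ng/mL final; evaluation: % activation versus median of IL-6-stimulated wells; detection: reporter luminescence signal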
STAT3 inh: reduces IL-6 driven STAT3 reporter signal. 190,000 compounds, 0.89% hits. inhibition, % at 5.5 µM. U3A cells, IL-6 STAT3-luciferase reporter, luminescence; host cell line lacks STAT1;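 active = inhibition above the mean inhibition across all screened compounds plus 3 SD, cut at about 44% in these data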;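 note: 0% = DMSO only wells and 100% = 100 µM nifuroxazide control wells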
NF-kB expr up: compounds increasing NF-kB expression in human neuronal cells; NF-kB reporter expression; active compounds read high; fold change at 12.5 µM; 190,000 compounds, 1.6% hits; in the data active = fold change above about 3.3
STAT1 act: STAT1 signaling activation; NIH 3T3 STAT1-luciferase reporter, IFN-gamma, luminescence; 100% = IFN-gamma alone, no compound; activation (% of control), % at 5.5 µM; 200,000 compounds, 2.6% hits; AID 932;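 active = activation above the screen-wide mean activation plus 3 SD, cut at about 130% in these data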;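 note: raw ratio to IFN-gamma control signal so 100% means no change and 0% no light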
STAT1 inh: STAT1 signaling inhibition. NIH 3T3 STAT1-luciferase reporter, IFN-gamma, luminescence. inhibition, % at 5.5 µM. 200,000 compounds, 0.35% hits. AID 920;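 active = inhibition above a set limit, the mean inhibition across all tested compounds plus 3 SD, cut at about 34% in these data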;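 note: 0% = IFN-gamma with DMSO and 100% = IFN-gamma with 300 µM nifuroxazide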
APP 5'UTR act: APP 5'UTR luciferase reporter activation | activation, % at 2 µM | SH-SY5Y APP 5'UTR luciferase reporter, luminescence; zero percent = DMSO vehicle wells | 190,000 compounds, 1% hits;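 active = activation above a set limit, based on mean plus 3 SD of controls, cut at about 140% in these data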
Starred values were filed as active, the others as inactive; . = no result given.

SMILES	STAT3 activator	STAT3 inh	NF-kB expr up	STAT1 act	STAT1 inh	APP 5'UTR act
FC(F)Oc1ccccc1/C=N/n1cnc2ccccc21	116.8	-11.2	1.81	134.1*	-37.0	38.5
O=C(Cc1ccc([N+](=O)[O-])cc1)Nc1nnc(C2CC2)s1	97.1	6.1	1.19	97.8	2.5	7.3
CCC(C)[C@H](N)c1nnc(SCC(=O)c2ccc(Cl)cc2)o1 (some centres undefined)	82.3	21.2	0.91	94.0	6.5	19.9
COc1ccc(NC(=O)Cn2c3ccccc3c3nc4n(c(=O)c32)CCS4)cc1	90.3	18.4	1.26	84.6	16.2	16.4
CCOC(=O)C1CCCN(c2ncnc3c2cnn3-c2cccc(C)c2)C1 (centres undefined)	73.1	34.8	0.88	100.5	-0.5	10.5
Cc1cc(C(=O)COC(=O)c2cccnc2Cl)c(C)n1CC1CCCO1 (centres undefined)	25.2	87.7*	0.44	24.5	80.3*	132.4
Cc1ccc(NC(=O)CCN2C(=O)c3ccncc3C2=O)cc1	99.5	5.5	1.12	100.5	-0.6	-18.2
Clc1ccc(COn2c(-c3ccc(Cl)cc3)nc3ccccc32)cc1	89.3	18.8	0.93	92.3	8.4	.
COc1ccc(OCCn2c(=O)sc3ccccc32)cc1	97.9	9.3	1.79	136.9*	-41.7	56.8
Cc1ccc(C(=O)Nc2ccc3c(c2)nc2n3CCSC2)cc1	85.8	20.5	5.44*	148.3*	-52.6	168.8*
CCc1ccc(OCc2cnc(Cl)s2)cc1	94.2	9.2	1.46	130.6*	-33.0	5.8
Cc1ccc(NC(=O)NC2CCN(S(=O)(=O)c3ccc(F)cc3)CC2)cc1	89.4	16.2	0.99	90.6	0.7	2.7
COc1c(Cl)cc(-c2noc(C)c2C(=O)NC(C)C)cc1Cl	103.3	-3.9	1.1	97.0	3.3	-1.0
COc1ccccc1Oc1ccc(N/C=C/C(=O)c2ccc(C)o2)cc1	98.5	10.7	1.7	132.1*	-34.5	92.9
Nc1c(-c2ccccc2)cnn1-c1cccc(C(F)(F)F)c1	99.6	3.3	2.76	142.8*	-48.0	94.7
N/C(=N\O)C1COc2ccccc2O1 (centres undefined)	94.3	9.2	1.23	100.7	-0.8	-10.2
Cc1ccc(-c2cnn(-c3cccc([N+](=O)[O-])c3)c2N)cc1	98.8	11.5	2.91	141.9*	-46.6	95.9
O=[N+]([O-])c1ccc2nc(-c3ccc(Cl)cc3)n(OCc3ccccc3)c2c1	95.8	11.1	4.45*	129.4*	-32.2	.
CC1=CC(C)(C)N2C(=O)C3(C(C#N)=C(N)Oc4cc(O)ccc43)c3cccc1c32 (centres undefined)	96.3	6.8	0.97	130.7*	-33.5	-15.4
COc1ccc2oc(=O)c(-c3nc4ccccc4o3)cc2c1	100.1	-0.4	.	109.9	-10.8	134.0
Cc1ccc(CN2CN(S(=O)(=O)c3cccs3)c3nc4ccccc4nc32)cc1	97.5	11.8	6.43*	141.5*	-53.4	5.6
Cc1cc(OCC(=O)N(C)C2CCCCC2)ccc1Cl	83.2	23.9	.	121.6	-26.1	142.1*
O=Cc1c(-c2ccc(F)cc2)nc2ccccn12	90.3	12.9	0.93	101.4	-3.0	8.8
CCN(c1ccccc1)C1(O)C(=O)c2ccccc2C1=O	104.0	6.3	0.92	95.3	3.4	12.4
COc1ccc(S(=O)(=O)NCCc2nnc3ccc(SCC(=O)Nc4cc(C)on4)nn23)cc1	97.7	4.9	1.1	101.0	-1.2	25.4
SMILES	STAT3 activator	STAT3 inh	NF-kB expr up	STAT1 act	STAT1 inh	APP 5'UTR act
CN(C)/C=C1\Oc2ccc3ccccc3c2C1=O	92.3	16.8	3.73*	135.4*	-37.4	86.3
CS(=O)(=O)Nc1ccc(C2=NN(S(C)(=O)=O)C(c3ccc4nccnc4c3)C2)cc1 (centres undefined)	87.6	19.2	1.19	98.9	0.8	-1.1
O=C(COC(=O)C(O)c1ccccc1)NC12CC3CC(CC(C3)C1)C2 (centres undefined)	105.0	-1.5	1.13	91.0	10.9	1.5
Cc1ccc(C(=O)OCC(=O)c2cc(C)n(CC3CCCO3)c2C)cc1 (centres undefined)	104.7	-0.8	1.08	139.6*	-47.6	101.3
O=C(N/N=C/c1cn(-c2ccccc2)nc1-c1cccnc1)c1cccnc1	95.3	7.3	0.71	96.8	2.3	-8.7
Cn1nnc2cc(C(=O)Nc3cccnc3)ccc21	84.5	22.0	1.23	107.0	-7.5	19.0
CCOC(=O)c1c(C)nc2sc3c(=O)[nH]cnc3c2c1-c1ccc(OC)cc1	108.2	-4.4	1.26	100.0	0.1	12.4
